Results as given in ChEMBL document CHEMBL1146501, “Microbial transformation of isosteviol and inhibitory effects on Epstein-Barr virus activation of the transformation products” (J Nat Prod, 2004).

Legend:
Format in all cases: cell-based
Raji [1] = test: Inhibition of 12-O-tetradecanoylphorbol-13-acetate-induced EBV-early antigen activation in human Raji cells assessed as EA activation at 1000 molar ratio after 48 hrs relative to TPA; design: scale not given: the % may be the effect or the level left; details: human gammaherpesvirus 4
How it was run: (§1)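 EBV genome-carrying nonproducer Raji lymphoblastoid cells grown in 10% FBS RPMI 1640. Cells were incubated at 37 °C for 48 h with n-butyric acid (4 mM) and TPA (32 pmol, 20 ng/mL) in DMSO, plus test compound in DMSO. Smears were stained with EA-positive nasopharyngeal carcinoma patient sera and read by indirect immunofluorescence, counting ≥500 cells per assay, run twice. Average EA induction is expressed relative to butyrate+TPA control.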

Raji [2] = test: Inhibition of 12-O-tetradecanoylphorbol-13-acetate-induced EBV-early antigen activation in human Raji cells assessed as EA activation at 500 molar ratio after 48 hrs relative to TPA; design: scale not given: the % may be the effect or the level left; details: human gammaherpesvirus 4; how it was run: as §1
Raji [3] = test: Inhibition of 12-O-tetradecanoylphorbol-13-acetate-induced EBV-early antigen activation in human Raji cells assessed as EA activation at 100 molar ratio after 48 hrs relative to TPA; design: scale not given: the % may be the effect or the level left; details: human gammaherpesvirus 4; how it was run: as §1
Raji [4] = test: Inhibition of 12-O-tetradecanoylphorbol-13-acetate-induced EBV-early antigen activation in human Raji cells assessed as EA activation at 10 molar ratio after 48 hrs relative to TPA; design: scale not given: the % may be the effect or the level left; details: human gammaherpesvirus 4; how it was run: as §1
[5] = Cytotoxicity against human Raji cells assessed as cell viability at 1000 molar ratio by trypan blue assay; details: read-out: Activity

| SMILES | Activity (Raji [1]) [%] | Activity (Raji [2]) [%] | Activity (Raji [3]) [%] | Activity (Raji [4]) [%] | viability at 1000 molar ratio [5] [%] |
| --- | --- | --- | --- | --- | --- |
| C[C@@]12CC[C@H]3[C@]4(C)CCC[C@@](C)(C(=O)O)[C@H]4C[C@H](O)[C@]3(CC1=O)C2 | 6.9 | 41.7 | 76.3 | 94.6 | 60 |
| C[C@@]12CC[C@@H]3[C@@](CC[C@H]4[C@@]3(C)CCC[C@@]4(C)C(=O)O)(CC1=O)C2 [ISOSTEVIOL] | 12.3 | 46.7 | 80 | 98.8 | 60 |
| C[C@@]12CCC[C@@](C)(C(=O)O)[C@H]1CC[C@]13CC(=O)[C@](C)(C1)[C@H](O)C[C@H]32 | 5.7 | 40 | 75.1 | 93.2 | 60 |
| C[C@@]12CCC[C@@](C)(C(=O)O)[C@H]1CC[C@@]13CC(=O)[C@@](CO)(CC[C@H]12)C3 | 8.2 | 42.6 | 77 | 95.7 | 60 |
| C[C@@]12CC[C@@H]3[C@@](CC1=O)(C2)C(=O)C[C@H]1[C@@]3(C)CCC[C@@]1(C)C(=O)O | 7.4 | 35.1 | 72.3 | 94.5 | 60 |
| C=C1C[C@@]23CC[C@H]4[C@@](C)(CCC[C@@]4(C)C(=O)O[C@@H]4O[C@H](CO)[C@@H](O)[C@H](O)[C@H]4O)[C@@H]2CC[C@]1(O[C@@H]1O[C@H](CO)[C@@H](O)[C@H](O)[C@H]1O[C@@H]1O[C@H](CO)[C@@H](O)[C@H](O)[C@H]1O)C3 [STEVIOSIDE] | 12.5 | 46.2 | 78.9 | 100 | 60 |
| CC1=C(/C=C/C(C)=C/C=C/C(C)=C/C=C/C=C(C)/C=C/C=C(C)/C=C/C2=C(C)CCCC2(C)C)C(C)(C)CCC1 | 8.6 |  |  | 100 |  |
| C[C@@]12C[C@H](O)[C@@H]3[C@@](CC[C@H]4[C@@]3(C)CCC[C@@]4(C)C(=O)O)(CC1=O)C2 | 4 | 39.8 | 74.1 | 91 | 60 |
